Experimental data as given in PubChem BioAssay.
Activity calls are given as the source filed them.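 The calls were made as follows, unless noted: active = GFP response above 150% of the DMSO level; inconclusive = fewer than 70 events counted for a yeast strain; inactive = the rest.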

Experiments:
[1] = hit retest on RPL19A-GFP reporter strain – cell-based, S. cerevisiae, flow cytometry, cherry picks, mother/daughter gates, confirmation (AID 2270;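 active = GFP response below 50% of the DMSO control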); details: 3 h, at 10 µM, stronger effect = lower value, 100 = same GFP as DMSO wells
[2] = yeast TOR pathway reporter LAP4-GFP change – cell-based, cherry picks, flow cytometry, mother/daughter gates, confirmation (AID 2271;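 active = GFP response above 150% of the DMSO control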;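 also: ratio of sample to DMSO plate mean so 100% equals DMSO level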); details: S. cerevisiae LAP4-GFP strain, 3 h, at 10 µM, stronger effect = higher value, 100 means same as DMSO control
Method in brief: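 Material: Alexa Fluor 633-labelled Saccharomyces cerevisiae GFP-fusion strain, single-plex | Amount: Yeast cells seeded at OD600 of 0.2 | Buffer or medium: SC growth medium | Schedule: 3 h exposure, 30 °C | Measured by: HT flow cytometry, GFP fluorescence channel | Evaluation: % GFP response vs DMSO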

[3] = TOR pathway reporter MEP2-GFP, retest of hits – S. cerevisiae, flow cytometry GFP, cherry picks, confirmation (AID 2272;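 active = GFP response above 150% of the DMSO control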;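 also: ratio of well signal to plate DMSO mean so 100% equals DMSO level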); details: S. cerevisiae MEP2-GFP strain, 3 h, at 10 µM, stronger effect = higher value
[4] = yeast AGP1-GFP fluorescence change, single-dose – cell-based, flow cytometry, S. cerevisiae, cherry picks, confirmation (AID 2273);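 also: median GFP channel fluorescence over the whole cell population gate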; details: S. cerevisiae AGP1-GFP strain, 3 h, at 10 µM
[5] = TOR pathway CIT2 reporter hit retest – S. cerevisiae, GFP fusion, cherry picks, mother/daughter gates, confirmation (AID 2274); details: S. cerevisiae CIT2-GFP strain, flow cytometry, 3 h, at 10 µM, stronger effect = higher value
[6] = measured here: daughter cell gate
[7] = measured here: mother cell gate
[8] = measured here: daughter cell gate response
[9] = measured here: mother cell gate response

SMILES	GFP response vs DMSO [1]	GFP response vs DMSO [1, 6] [%]	GFP response vs DMSO [1, 7] [%]	GFP response relative to DMSO [2]	GFP response relative to DMSO [2, 8] [%]	GFP response relative to DMSO [2, 9] [%]	GFP response vs DMSO [3]	GFP response, % of DMSO [4]	GFP response, % of DMSO [5]	GFP response, % of DMSO [5, 6] [%]	GFP response, % of DMSO [5, 7] [%]
COc1cccc(/C=N/NC(=O)CCC(=O)Nc2ccc(Br)cc2)c1	98.9% (inactive)	100	98	90.6% (inactive)	92.9	90.3	108% (inactive)	100% (inactive)	98.6% (inactive)	101	99.3
CC(=O)c1cc(NC(=O)c2ccc(C)cc2)c(=O)oc1C	96.6% (inactive)	97.5	96	105% (inactive)	104	104	104% (inactive)	94.3% (inactive)	99.3% (inactive)	100	96.8
CCN(CC(O)Cn1c2ccccc2c2ccccc21)S(=O)(=O)c1ccc(F)cc1 (centres undefined)	96% (inactive)	96.5	96.7	108% (inactive)	107	108	97.5% (inactive)	95.8% (inactive)	96.4% (inactive)	96.4	94.5
CC1CC2=C(CC1/C=N/NC(N)=S)C(C)(C)CCC2 (centres undefined)	96.4% (inactive)	92.7	95.3	110% (inactive)	106	113	107% (inactive)	97.5% (inactive)	91.5% (inactive)	88.4	90.7
Cc1c(O)ccc(C(=O)CN2CCN(c3ccc(F)cc3)CC2)c1O	98% (inactive)	97.3	96.7	101% (inactive)	99	101	106% (inactive)	101% (inactive)	101% (inactive)	99.3	102
COC(=O)c1ccccc1OCC(=O)NC1CCCCC1	88.9% (inactive)	83.8	92.2	135% (inactive)	126	145	89.9% (inactive)	91.7% (inactive)	84.1% (inactive)	80.7	85.5
CC1CCCN(CCCNC(=O)C2CCN(S(=O)(=O)N3CCC4(CC3)OCCO4)CC2)C1 (centres undefined)	96.4% (inactive)	96.1	98.5	97.9% (inactive)	97.6	96.1	96.2% (inactive)	98.9% (inactive)	105% (inactive)	106	106
COc1cc(NC(=O)c2c(OC)cccc2OC)ccc1NC(=O)c1cc2ccccc2o1	96% (inactive)	95.5	96.5	109% (inactive)	104	108	102% (inactive)	95.4% (inactive)	96.4% (inactive)	98.3	93.3
CCOC(=O)CS(=O)(=O)c1nc(-c2ccccc2)cc(C(F)(F)F)n1	101% (inactive)	105	96.2	204% (active)	192	206	130% (inactive)	110% (inactive)	110% (inactive)	110	101
COc1ccc(NC(=O)c2ccccc2NC(=O)c2ccccc2)cc1	98.4% (inactive)	98.4	99.2	91.5% (inactive)	94.4	89.7	96.2% (inactive)	102% (inactive)	103% (inactive)	101	102
Cc1cccc(NC(=S)NCC23C=CC(O2)C2C(=O)N(c4ccc(Cl)cc4)C(=O)C23)c1 (centres undefined)	100% (inactive)	103	99.8	103% (inactive)	102	104	102% (inactive)	100% (inactive)	104% (inactive)	104	103
Cc1ccccc1Sc1ncnc2onc(C)c12	98.5% (inactive)	99	96.9	97.7% (inactive)	96	97.4	106% (inactive)	104% (inactive)	98.6% (inactive)	101	98.2
O=C(c1ccccn1)c1conc1C(=O)c1ccc(Br)cc1	98.2% (inactive)	93.9	102	204% (active)	159	213	153% (inactive)	105% (inactive)	139% (inactive)	126	147
Cc1ccc(N2C(=O)C3C4C=CC(CNC(=S)Nc5ccc(Cl)cc5)(O4)C3C2=O)cc1 (centres undefined)	102% (inactive)	101	100	101% (inactive)	103	102	102% (inactive)	102% (inactive)	99.1% (inactive)	98.1	97.7
COc1ccccc1NC(=O)c1ccc([N+](=O)[O-])o1	102% (inactive)	102	101	120% (inactive)	115	122	102% (inactive)	99.3% (inactive)	107% (inactive)	108	106
CNc1nc(-c2ccccc2)cc(C(F)(F)F)c1C#N	97.4% (inactive)	95.3	92.9	96.2% (inactive)	95.6	93.1	104% (inactive)	102% (inactive)	102% (inactive)	99.7	98.7
Cc1ccc(C(=O)/C=C/C(=O)c2ccc(C)cc2)cc1	103% (inactive)	104	97.7	195% (active)	190	201	101% (inactive)	111% (inactive)	95.9% (inactive)	100	84.8

SMILES	GFP response vs DMSO [1]	GFP response vs DMSO [1, 6] [%]	GFP response vs DMSO [1, 7] [%]	GFP response relative to DMSO [2]	GFP response relative to DMSO [2, 8] [%]	GFP response relative to DMSO [2, 9] [%]	GFP response vs DMSO [3]	GFP response, % of DMSO [4]	GFP response, % of DMSO [5]	GFP response, % of DMSO [5, 6] [%]	GFP response, % of DMSO [5, 7] [%]
COC(=O)Cn1nc(-c2ccccc2)c2cc(Cl)ccc21	101% (inactive)	100	101	104% (inactive)	104	104	109% (inactive)	102% (inactive)	114% (inactive)	116	112
O=C(NCc1cccnc1)c1cnc2n(c1=O)CCS2	101% (inactive)	101	101	101% (inactive)	104	100	99.3% (inactive)	102% (inactive)	98.6% (inactive)	101	99.3
Clc1ccc(N=c2ssnc2Cl)cc1	97.8% (inactive)	99.2	92.9	154% (active)	139	161	107% (inactive)	97.4% (inactive)	104% (inactive)	105	99.8
Cc1cccc(C)c1NC(=O)c1nc(S(=O)(=O)Cc2ccccc2)ncc1Cl	97.1% (inactive)	96.4	95.8	102% (inactive)	101	101	101% (inactive)	102% (inactive)	94.4% (inactive)	92.3	93.8
COc1cccc2c1Oc1ncccc1N(C(=O)CCC(=O)NCc1cccc(C)c1)C2	98.4% (inactive)	98.6	99.2	97.9% (inactive)	97.6	98.3	100% (inactive)	97.6% (inactive)	105% (inactive)	106	104
O=C(c1ccc([N+](=O)[O-])o1)N(Cc1nnc(-c2ccccc2Cl)o1)C1CC1	99.4% (inactive)	100	99.5	98.2% (inactive)	99.1	98.4	99% (inactive)	101% (inactive)	98.8% (inactive)	101	96.8
O=c1[nH]n(Cc2ccccc2)c2ccccc12	97.6% (inactive)	97.8	97.8	103% (inactive)	102	103	102% (inactive)	98.7% (inactive)	96.4% (inactive)	96.4	94.5
O=[N+]([O-])c1ccc(SCCc2ccncc2)cc1	94.8% (inactive)	97.4	95.4	99.2% (inactive)	99.2	98.3	96.2% (inactive)	98.7% (inactive)	99.7% (inactive)	101	101
CN1CCN(C(c2ccc(C(F)(F)F)cc2)c2ccc3cccnc3c2O)CC1 (centres undefined)	93.6% (inactive)	87.3	86.7	216% (active)	190	218	109% (inactive)	87.4% (inactive)	97.3% (inactive)	95.6	94.4
CC(C)c1nc2ccccn2c1NC1CCCCC1	101% (inactive)	98.4	98	97.9% (inactive)	99.2	98.3	100% (inactive)	102% (inactive)	101% (inactive)	103	101
N#Cc1nccnc1S(=O)(=O)c1cccs1	96.2% (inactive)	99.5	94.6	166% (active)	149	162	106% (inactive)	96.1% (inactive)	103% (inactive)	103	98.2
CS(=O)(=O)N1N=C(c2ccco2)CC1c1ccc(Cl)cc1 (centres undefined)	101% (inactive)	102	101	96.5% (inactive)	97.9	94.6	104% (inactive)	101% (inactive)	101% (inactive)	100	100
CCN(Cc1ccccc1)S(=O)(=O)c1ccc(C(=O)Nc2nnc(C)o2)cc1	97.2% (inactive)	98.5	98.6	102% (inactive)	102	107	102% (inactive)	100% (inactive)	101% (inactive)	102	101
Cc1cc(=O)n2c3c(sc2n1)C(=O)N(Cc1ccccc1)C3=O	94.3% (inactive)	94.5	94	152% (active)	140	161	103% (inactive)	105% (inactive)	81% (inactive)	87.3	74.8
O=C1c2ccsc2SCCN1Cc1ccccc1	93.8% (inactive)	92.9	94.8	112% (inactive)	109	114	94.1% (inactive)	101% (inactive)	92.6% (inactive)	91.7	90.2
O=C(NCc1ccc2c(c1)OCO2)c1nc(S(=O)(=O)Cc2ccccc2)ncc1Cl	97.8% (inactive)	96.2	97.4	109% (inactive)	102	109	99.5% (inactive)	94.5% (inactive)	99.3% (inactive)	98.3	96.8
Cc1cc(O)c(C(=O)/C=C/c2ccccc2O)c(=O)o1	101% (inactive)	98.9	101	119% (inactive)	109	125	105% (inactive)	90.2% (inactive)	89.8% (inactive)	91.7	86.7
